Results reported in ChEMBL document CHEMBL2424606, “Selective cytotoxicity, inhibition of cell cycle progression, and induction of apoptosis in human breast cancer cells by sesquiterpenoids from Inula lineariifolia Turcz” (Eur J Med Chem, 2013).
pIC50: −log10 of the molar value. Activity calls are given as the source filed them. The rule behind the calls is not given here.

How the values were obtained:
MDA-MB-231 [1] = experiment: Induction of apoptosis in human MDA-MB-231 cells assessed as apoptotic index at 5 uM after 48 hrs by annexin V-FITC/propidium iodide staining-based flow cytometric analysis relative to control; type: functional
Summary of the method: (§1)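 Treatment of 2–3×10⁵ cells with compound at 0, 1 or 5 μM for 48 h. Media plus cells collected, washed in serum-free medium, resuspended in Annexin V binding buffer. Stained with annexin V-FITC and propidium iodide 15 min in the dark at room temperature, then flow cytometry. Early (annexin only) and late (annexin+PI) apoptotic cells counted. Apoptotic index vs untreated cells. Means ± S.D., Student's t-test vs DMSO control.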

MCF7 [2] = experiment: Induction of apoptosis in human MCF7 cells assessed as apoptotic index at 5 uM after 48 hrs by annexin V-FITC/propidium iodide staining-based flow cytometric analysis relative to control; type: functional; summary of the method: as §1
MCF7 [3] = experiment: Induction of apoptosis in human MCF7 cells after 48 hrs by annexin V-FITC/propidium iodide staining-based flow cytometric analysis; type: functional, cell-based; summary of the method: as §1
MDA-MB-231 [4] = experiment: Induction of apoptosis in human MDA-MB-231 cells after 48 hrs by annexin V-FITC/propidium iodide staining-based flow cytometric analysis; type: functional, cell-based; summary of the method: as §1
MDA-MB-231 [5] = experiment: Cell cycle arrest in human MDA-MB-231 cells assessed as accumulation at S phase at 2.5 uM after 24 hrs by propidium iodide staining-based flow cytometric analysis; type: functional
Summary of the method: (§2)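 Cells (2–3×10⁵) exposed to test compound at 0, 1 or 2.5 μM for 24 h. Trypsinized, PBS-washed, fixed in 95% ethanol at 4 °C overnight, RNAse-treated, propidium iodide-stained. DNA content measured by flow cytometry for phase distribution.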

MDA-MB-231 [6] = experiment: Cell cycle arrest in human MDA-MB-231 cells assessed as accumulation at G2/M phase at 2.5 uM after 24 hrs by propidium iodide staining-based flow cytometric analysis; type: functional; summary of the method: as §2
MDA-MB-231 [7] = experiment: Cell cycle arrest in human MDA-MB-231 cells assessed as accumulation at S phase after 24 hrs by propidium iodide staining-based flow cytometric analysis; type: functional; summary of the method: as §2
MCF7 [8] = experiment: Cell cycle arrest in human MCF7 cells assessed as accumulation at G2/M phase at 2.5 uM after 24 hrs by propidium iodide staining-based flow cytometric analysis; type: functional; summary of the method: as §2
MDA-MB-231 [9] = experiment: Cell cycle arrest in human MDA-MB-231 cells assessed as accumulation at G2/M phase after 24 hrs by propidium iodide staining-based flow cytometric analysis; type: functional; summary of the method: as §2
MCF7 [10] = experiment: Cell cycle arrest in human MCF7 cells assessed as accumulation at G2/M phase after 24 hrs by propidium iodide staining-based flow cytometric analysis; type: functional; summary of the method: as §2
MCF-10A = experiment: Cytotoxicity against human MCF10A cells assessed as growth inhibition after 72 hrs by MTT assay; type: cell-based
Summary of the method: (§3)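 3×10³ cells/well exposed 72 h to compound at 0, 1, 5, 10, 25, 50 μM, DMSO as vehicle control. MTT (5 mg/mL solution) added for 2–4 h at 37°C. Formazan dissolved in DMSO, absorbance read at 570 nm. Viability is mean OD relative to DMSO wells. IC50 from three separate experiments.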

MDA-MB-231 [11] = experiment: Cytotoxicity against human MDA-MB-231 cells assessed as growth inhibition after 72 hrs by MTT assay; type: functional, cell-based; conditions: MDA-MB-231, 72 h; summary of the method: as §3
MCF7 [12] = experiment: Cytotoxicity against human MCF7 cells assessed as growth inhibition after 72 hrs by MTT assay; type: functional, cell-based; conditions: MCF7, 72 h; summary of the method: as §3

| SMILES | pIC50 (MCF-10A) | pIC50 (MDA-MB-231 [11]) | pIC50 (MCF7 [12]) | other results |
| --- | --- | --- | --- | --- |
| C=C1C(=O)O[C@H]2C[C@H](C)[C@@]34C[C@@]5(C(=O)O[C@H]6C[C@@H](C)[C@@H]7[C@@H](OC(C)=O)C[C@H](O)[C@@]7(C)C[C@@H]65)[C@@H](C(C)=C3C[C@H]12)[C@@H]4O | 4.55 | 5.55 | 5.80 | fold change (FC) (MDA-MB-231 [1]): 14.2; fold change (FC) (MCF7 [2]): 7.6; Activity (MCF7 [3]): Dose-dependent effect; Activity (MDA-MB-231 [4]): Dose-dependent effect; Activity (MDA-MB-231 [5]): Active; Activity (MDA-MB-231 [6]): Active; Activity (MDA-MB-231 [7]): Dose-dependent effect; Activity (MCF7 [8]): Active; Activity (MDA-MB-231 [9]): Dose-dependent effect; Activity (MCF7 [10]): Dose-dependent effect |
| C[C@@H]1C2=C[C@H]3[C@@H](C[C@@]2(C)CC[C@@H]1O)OC(=O)[C@@H]3C | < 4.30 | < 4.30 | < 4.30 |  |
| C=C1C(=O)O[C@@H]2CC(C)=C3[C@@H](OC(C)=O)C[C@@](C)(O)[C@@H]3C[C@H]12 [INUCHINENOLIDE B] | < 4.30 | 4.59 | 4.81 |  |
| C=C1C(=O)O[C@@H]2CC(C)=C3[C@@H](C[C@H]12)[C@](C)(O)C[C@@H]3O | < 4.30 | < 4.30 | < 4.30 |  |
| C=C1C(=O)O[C@H]2C[C@H](C)[C@H]3[C@@H](O)C[C@@](C)(O)[C@@]34O[C@H]4[C@H]12 | < 4.30 | < 4.30 | < 4.30 |  |
| C=C1C(=O)O[C@H]2C[C@@H](C)[C@@H]3C=CC(=O)[C@@]3(C)[C@@H](OC(C)=O)[C@H]12 [BIGELOVIN] | 4.59 | 5.64 | 5.68 |  |
| C=C1C(=O)O[C@@H]2C[C@H](C)[C@@H]3[C@@H](OC(C)=O)C[C@H](O)[C@@]3(C)C[C@H]12 | < 4.30 | 4.89 | 5.17 |  |
| CC(=O)O[C@H]1C(=O)[C@@]2(C)[C@H]([C@H](OC(=O)c3ccccc3)[C@]3(O)C[C@H](OC(=O)[C@H](O)[C@@H](NC(=O)c4ccccc4)c4ccccc4)C(C)=C1C3(C)C)[C@]1(OC(C)=O)CO[C@@H]1C[C@@H]2O [PACLITAXEL] | 6.37 | 7.06 | 7.12 |  |
| C=C1C(=O)O[C@H]2C=C(C)[C@@H]3[C@@H]([C@@H](O)[C@H]12)[C@](C)(O)C[C@@H]3OC(C)=O | < 4.30 | 4.94 | 5.21 |  |
| C=C1C(=O)O[C@H]2C[C@H](C)[C@@]34C[C@@]5(C(=O)O[C@H]6C=C(C)[C@H]7[C@@H](OC(C)=O)C[C@@](C)(O)[C@@H]7C[C@@H]65)[C@@H](C(C)=C3C[C@H]12)[C@@H]4OC(C)=O | < 4.30 | 4.97 | 5.47 |  |
| C=C1C(=O)O[C@@H]2CC(C)=C3[C@@H](OC(C)=O)C[C@@](C)(O)[C@@H]3[C@@H](O)[C@H]12 | < 4.30 | < 4.30 | < 4.30 |  |
| C=C1C[C@@H]2OC(=O)C(=C)[C@H]2C[C@@H]2[C@@H]1[C@@H](O)C[C@@]2(C)O | < 4.30 | 4.68 | 4.86 |  |
| CC(=O)O[C@H]1C=C(CCO)[C@@H](C)C[C@H]2OC(=O)[C@@H](C)[C@@H]12 | < 4.30 | < 4.30 | < 4.30 |  |
| C=C1C(=O)O[C@@H]2/C=C(\C)CC/C=C(\CO)C[C@@H](O)[C@@H]12 [DEACETYLOVATIFOLIN] | 4.34 | 4.86 | 5.16 |  |
| C=C1C(=O)O[C@H]2C[C@H](C)[C@@]34C[C@@]5(C(=O)O[C@H]6C=C(C)[C@H]7[C@@H](OC(C)=O)C[C@@](C)(O)[C@@H]7C[C@@H]65)[C@@H](C(C)=C3C[C@H]12)[C@@H]4O | < 4.30 | 4.78 | 5.11 |  |
| C=C1C(=O)O[C@H]2C[C@H](C)[C@@]34C[C@@]5(C(=O)O[C@H]6/C=C(\C)CC/C=C(\CO)C[C@H](O)[C@@H]65)[C@@H](C(C)=C3C[C@H]12)[C@@H]4OC(C)=O | 4.58 | 5.24 | 5.43 |  |
